Paper PMC3717159 (Investigational New Drugs, 2012)
pIC50: −log10 of the molar value.

Columns and labels:
human MET kinase domain [1] = molecular target: T1, human MET kinase domain (Homo sapiens, UniProt P08581); experiment: MET kinase radiometric filter-binding assay; assay type: biochemical; details: versus ATP
human MET kinase domain [2] = molecular target: T1, human MET kinase domain; experiment: MET kinase spin column assay; assay type: biochemical; details: from Koff
DU145 cells = experiment: HGF induced cell scattering assay; assay type: cell-based; details: 0.01–10 μM, HGF 20 ng/ml, 48 h, colony counts
In short: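 DU145 cells (2 × 10^3/well) were plated on poly-D-lysine and given test compound (0.4 % DMSO), then immediately human HGF (20 ng/ml). After 48 h at 37 °C, cells were fixed in 2 % formaldehyde and stained with Alexa488-phalloidin plus propidium iodide. Colonies (≥ 4 cells) were counted by laser-scanning microplate cytometry.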

MV4-11 cells = experiment: In vitro anti-proliferative activity for MV4-11 cells; assay type: cell-based; details: Homo sapiens, MV4-11, read-out: in vitro anti-proliferative activity IC50
[3] = molecular target: MET phosphorylation in S114 xenograft tumors (Homo sapiens, UniProt P08581); experiment: In vivo MET target inhibition in S114 xenograft tumors; set-up: species or system mouse
Chain of MET phosphorylation in S114 xenograft tumors (P08581 25-1390): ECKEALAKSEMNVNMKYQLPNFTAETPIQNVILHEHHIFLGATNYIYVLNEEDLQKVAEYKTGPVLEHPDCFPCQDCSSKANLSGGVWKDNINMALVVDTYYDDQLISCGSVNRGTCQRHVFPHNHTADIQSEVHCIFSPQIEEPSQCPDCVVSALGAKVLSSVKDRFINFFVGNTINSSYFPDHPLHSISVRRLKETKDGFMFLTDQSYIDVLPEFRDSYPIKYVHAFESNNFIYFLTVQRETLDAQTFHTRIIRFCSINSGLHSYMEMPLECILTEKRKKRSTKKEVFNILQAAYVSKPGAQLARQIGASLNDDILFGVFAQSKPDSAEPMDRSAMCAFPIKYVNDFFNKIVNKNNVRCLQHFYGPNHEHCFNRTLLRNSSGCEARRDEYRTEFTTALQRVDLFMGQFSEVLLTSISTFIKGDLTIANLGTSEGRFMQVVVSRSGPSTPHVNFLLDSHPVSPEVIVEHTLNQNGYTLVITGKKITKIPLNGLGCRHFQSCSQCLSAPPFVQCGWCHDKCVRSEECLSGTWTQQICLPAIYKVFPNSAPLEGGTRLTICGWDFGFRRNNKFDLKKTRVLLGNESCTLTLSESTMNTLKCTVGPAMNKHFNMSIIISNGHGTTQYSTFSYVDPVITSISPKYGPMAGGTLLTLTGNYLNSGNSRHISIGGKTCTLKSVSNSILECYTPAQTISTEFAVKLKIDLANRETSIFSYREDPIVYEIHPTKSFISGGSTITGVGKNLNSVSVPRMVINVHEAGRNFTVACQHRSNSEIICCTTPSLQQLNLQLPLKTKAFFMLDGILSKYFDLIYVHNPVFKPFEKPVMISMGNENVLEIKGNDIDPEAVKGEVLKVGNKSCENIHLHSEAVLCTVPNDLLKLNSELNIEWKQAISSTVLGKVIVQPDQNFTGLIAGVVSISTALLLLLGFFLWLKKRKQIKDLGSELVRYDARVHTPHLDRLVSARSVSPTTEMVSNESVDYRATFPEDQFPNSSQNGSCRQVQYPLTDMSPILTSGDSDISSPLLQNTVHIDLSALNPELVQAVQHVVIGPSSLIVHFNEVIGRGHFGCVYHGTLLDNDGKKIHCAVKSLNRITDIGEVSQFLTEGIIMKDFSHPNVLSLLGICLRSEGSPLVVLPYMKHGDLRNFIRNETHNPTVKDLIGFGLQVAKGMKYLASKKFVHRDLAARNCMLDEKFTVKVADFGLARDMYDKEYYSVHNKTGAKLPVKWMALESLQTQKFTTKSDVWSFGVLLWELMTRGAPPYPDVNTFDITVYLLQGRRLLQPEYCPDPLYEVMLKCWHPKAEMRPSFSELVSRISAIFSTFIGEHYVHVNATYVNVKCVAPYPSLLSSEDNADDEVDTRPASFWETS
In short: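 Subcutaneous tumors from S114 cells (NIH3T3-derived murine line engineered to express human MET and HGF) in nude mice. Test compound in 10 % acacia, single oral dose. Dose response read 2 h post-dose (n = 8 per dose group, 4 studies pooled); 12 mg/kg time course over 24 h. Tumor phospho-MET measured by MSD ELISA relative to vehicle group, with pharmacokinetic analysis alongside.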

Pharmacokinetics in mice = details: mouse, in vivo, oral
[4] = Pharmacokinetics in non-human primate; details: in vivo, oral
U-87MG xenograft = experiment: Anti-tumor growth activity, xenograft model; assay type: in vivo, mouse; details: MET autocrine model, oral
In short: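 U-87MG xenografts were grown in nude mice. Test compound in 10 % acacia was given orally twice daily, either continuously or intermittently. The 5/2 schedule (5 dosing days, 2 off) ran for 4 cycles; the 9/5 schedule (9 dosing days, 5 off) ran for 2 cycles. Tumour growth was compared with vehicle controls.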

KP4 xenograft = experiment: Anti-tumor growth activity, xenograft model; assay type: in vivo, mouse; details: KP4, MET autocrine model, oral
In short: (§1)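 Xenografts were grown in athymic or CD-1 nude mice. Test compound was formulated in 10 % acacia and given orally twice daily without interruption. Tumour growth was compared with a vehicle-treated control group.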

MKN45 xenograft = experiment: Anti-tumor growth activity, xenograft model; assay type: in vivo, mouse; details: MKN45, very high MET gene amplification, oral
In short: as §1

H441 xenograft = experiment: Anti-tumor growth activity, xenograft model; assay type: in vivo, mouse; details: H441, MET over-expression, oral
In short: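 H441 xenografts were grown in nude mice. Test compound in 10 % acacia was given orally twice daily, either continuously or on intermittent schedules. The 5/2 schedule (5 dosing days, 2 drug-free days) ran for 6 cycles; the 9/5 schedule (9 dosing days, 5 drug-free days) ran for 3 cycles. Tumour growth was compared with vehicle controls.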

H1993 xenograft = experiment: Anti-tumor growth activity, xenograft model; assay type: in vivo, mouse; details: H1993, co-express MET and MST1R, oral
In short: as §1

HT29 xenograft = experiment: Anti-tumor growth activity, xenograft model; assay type: in vivo, mouse; details: HT29, co-express MET and MST1R, oral
In short: as §1

MV4-11 xenograft = experiment: Anti-tumor growth activity, xenograft model; assay type: in vivo, mouse; details: MV4-11, FLT3-activating mutation, oral
In short: (§2)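 Nude mice (athymic or CD-1) carried H1299 orthotopic tumours or MV4-11 xenografts. Test compound was formulated in 10 % acacia and given orally.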

H1299 orthotopic model = experiment: Anti-tumor growth activity, orthotopic model of NSCLC; assay type: in vivo, mouse; details: AXL over-expression, oral
In short: as §2

U-87MG xenograft tumors = experiment: Multiplexed immunofluorescence tumor tissue imaging of U-87MG xenograft tumors; assay type: in vivo, mouse; details: 12 mg/kg once daily, 28 days, vs vehicle
In short: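 Mice bearing U-87MG xenografts received test compound orally (10 % acacia) at 1.3 or 12 mg/kg once daily for 28 days, or vehicle. Tumours were then excised and fixed in Zinc-Tris. One panel stained […], CD31, Ki67 and TUNEL; the other stained Hoechst, CD31, GLUT1 and smooth muscle actin. Staining was quantified by imaging.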

ALK = ALK (Homo sapiens, UniProt Q9UM73); experiment: Biochemical screening against 442 kinases
Chain of ALK (Q9UM73 19-1620): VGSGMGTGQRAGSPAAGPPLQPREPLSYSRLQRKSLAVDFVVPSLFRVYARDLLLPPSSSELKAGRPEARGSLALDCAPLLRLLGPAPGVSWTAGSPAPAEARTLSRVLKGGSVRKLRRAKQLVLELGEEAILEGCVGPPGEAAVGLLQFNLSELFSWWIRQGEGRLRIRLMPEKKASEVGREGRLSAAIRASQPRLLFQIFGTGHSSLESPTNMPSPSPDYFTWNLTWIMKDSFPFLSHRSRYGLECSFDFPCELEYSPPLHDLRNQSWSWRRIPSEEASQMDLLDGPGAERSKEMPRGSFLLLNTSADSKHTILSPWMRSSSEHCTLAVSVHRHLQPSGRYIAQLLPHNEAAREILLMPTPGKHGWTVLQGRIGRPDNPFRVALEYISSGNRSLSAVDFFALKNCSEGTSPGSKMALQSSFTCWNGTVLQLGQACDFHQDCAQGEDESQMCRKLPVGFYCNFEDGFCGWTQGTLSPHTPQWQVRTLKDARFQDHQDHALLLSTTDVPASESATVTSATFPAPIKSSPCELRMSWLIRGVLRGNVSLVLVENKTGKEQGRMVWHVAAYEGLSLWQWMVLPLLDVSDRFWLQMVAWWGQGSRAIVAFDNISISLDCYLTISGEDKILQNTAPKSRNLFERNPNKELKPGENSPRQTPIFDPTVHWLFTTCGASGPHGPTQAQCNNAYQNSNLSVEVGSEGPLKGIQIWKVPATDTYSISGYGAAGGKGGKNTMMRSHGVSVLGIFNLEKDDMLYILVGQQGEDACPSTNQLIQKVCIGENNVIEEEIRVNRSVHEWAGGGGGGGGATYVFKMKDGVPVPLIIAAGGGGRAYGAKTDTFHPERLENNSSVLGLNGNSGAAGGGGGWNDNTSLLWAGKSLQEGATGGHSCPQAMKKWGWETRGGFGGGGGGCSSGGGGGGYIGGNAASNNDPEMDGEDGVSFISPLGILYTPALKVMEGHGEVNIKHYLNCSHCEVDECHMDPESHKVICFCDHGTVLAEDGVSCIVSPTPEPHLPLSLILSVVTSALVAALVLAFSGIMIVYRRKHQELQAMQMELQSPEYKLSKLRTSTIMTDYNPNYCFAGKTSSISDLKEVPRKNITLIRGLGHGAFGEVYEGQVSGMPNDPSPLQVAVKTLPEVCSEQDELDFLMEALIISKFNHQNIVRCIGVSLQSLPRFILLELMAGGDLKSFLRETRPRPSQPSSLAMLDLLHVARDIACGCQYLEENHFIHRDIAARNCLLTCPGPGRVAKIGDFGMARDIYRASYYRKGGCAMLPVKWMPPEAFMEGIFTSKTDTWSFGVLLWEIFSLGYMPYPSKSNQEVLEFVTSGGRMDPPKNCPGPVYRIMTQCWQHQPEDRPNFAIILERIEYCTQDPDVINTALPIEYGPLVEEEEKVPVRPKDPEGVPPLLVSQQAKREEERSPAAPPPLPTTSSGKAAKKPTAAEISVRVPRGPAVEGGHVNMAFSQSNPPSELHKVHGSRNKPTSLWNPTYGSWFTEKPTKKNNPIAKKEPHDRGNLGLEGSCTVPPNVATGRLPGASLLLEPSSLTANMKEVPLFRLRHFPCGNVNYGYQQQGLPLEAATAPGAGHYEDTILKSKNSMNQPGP

LTK = LTK (Homo sapiens, UniProt P29376); experiment: Biochemical screening against 442 kinases
Chain of LTK (P29376 17-864): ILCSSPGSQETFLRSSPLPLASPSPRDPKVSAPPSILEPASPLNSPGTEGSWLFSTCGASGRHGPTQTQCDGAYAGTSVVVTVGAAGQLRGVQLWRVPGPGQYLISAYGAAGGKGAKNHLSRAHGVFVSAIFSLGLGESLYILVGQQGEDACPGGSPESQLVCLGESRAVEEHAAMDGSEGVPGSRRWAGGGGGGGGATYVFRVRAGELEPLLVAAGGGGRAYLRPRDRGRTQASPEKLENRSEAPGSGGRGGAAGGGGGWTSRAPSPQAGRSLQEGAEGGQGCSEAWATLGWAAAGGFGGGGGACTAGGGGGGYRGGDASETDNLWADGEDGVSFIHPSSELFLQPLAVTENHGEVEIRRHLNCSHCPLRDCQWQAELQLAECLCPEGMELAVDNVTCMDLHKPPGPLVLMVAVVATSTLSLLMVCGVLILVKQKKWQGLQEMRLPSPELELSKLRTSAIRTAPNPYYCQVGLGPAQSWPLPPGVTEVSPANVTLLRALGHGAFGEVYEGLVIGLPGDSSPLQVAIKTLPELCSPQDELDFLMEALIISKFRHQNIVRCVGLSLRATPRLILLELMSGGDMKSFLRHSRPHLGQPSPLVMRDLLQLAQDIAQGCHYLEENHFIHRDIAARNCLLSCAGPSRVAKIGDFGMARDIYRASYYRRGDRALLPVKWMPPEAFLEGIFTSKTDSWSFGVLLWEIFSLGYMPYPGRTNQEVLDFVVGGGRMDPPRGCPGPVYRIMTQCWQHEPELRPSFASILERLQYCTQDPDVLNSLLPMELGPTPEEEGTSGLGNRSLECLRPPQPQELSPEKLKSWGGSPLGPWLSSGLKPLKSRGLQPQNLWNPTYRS

[5] = S114 xenograft, 2 h after dose, oral, 4 studies
[6] = S114 xenograft, plasma concentration, 2 h after dose

T1 sequence (P08581 1078-1345 limits assumed): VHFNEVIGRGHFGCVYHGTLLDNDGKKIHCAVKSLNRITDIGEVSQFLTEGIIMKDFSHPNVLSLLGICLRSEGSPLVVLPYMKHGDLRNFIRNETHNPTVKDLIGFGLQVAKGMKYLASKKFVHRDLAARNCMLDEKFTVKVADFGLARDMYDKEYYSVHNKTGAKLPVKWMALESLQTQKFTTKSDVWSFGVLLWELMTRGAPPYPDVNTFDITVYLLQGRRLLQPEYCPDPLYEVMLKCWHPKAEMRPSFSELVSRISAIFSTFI

Cc1ccc(C(=O)Nc2ccc(Oc3cc4cnn(C)c4cc3-c3cn[nH]c3)c(F)c2)c(=O)n1-c1ccc(F)cc1 [LY2801653, N-(3-fluoro-4-{[1-methyl-6-(1H-pyrazol-4-yl)-1H-indazol-5 yl]oxy}phenyl)-1-(4-fluorophenyl)-6-methyl-2-oxo-1,2-dihydropyridine-3-carboxamide]
mode of inhibition (human MET kinase domain [1]): competitive | half-life (t1/2) (human MET kinase domain [2]): 8.75 h | effect on HGF-induced DU-145 cell scattering (DU145 cells): completely blocked | pIC50 (MV4-11 cells): 8.40 | p-MET inhibition in tumors by 16 h ([3]; S114 xenograft, 12 mg/kg oral, 16 h): no p-MET inhibition was observed | inhibition of p-MET ([3]; S114 xenograft, 12 mg/kg oral, at 2 h and maintained up to 8 h): Ninety-five percent | composite TED50 (50 % target inhibition dose) [3, 5]: 1.2 mg/kg | composite TED90 (90 % target inhibition dose) [3, 5]: 7.4 mg/kg | inhibition of MET phosphorylation ([3]; S114 xenograft, 2 h post-treatment, single 50-mg/kg dose, oral): 98% | TEC50 (the concentration that inhibited 50 % MET phosphorylation) [3, 6]: 0.2 µM | TEC90 (the concentration that inhibited 90 % MET phosphorylation) [3, 6]: 2 µM | inhibition at 12 mg/kg ([3]; mouse, po, read-out: inhibition of p-MET): 95% | half-life (Pharmacokinetics in mice): 2.9 h | half-life [4]: 14.3 h | anti-tumor growth effect (U-87MG xenograft): significant anti-tumor growth effect | anti-tumor growth effect (KP4 xenograft): significant anti-tumor growth effect | anti-tumor growth effect (MKN45 xenograft): significant anti-tumor growth effect | anti-tumor growth effect (H441 xenograft): significant anti-tumor growth effect | tumor activity in xenograft model (H1993 xenograft): demonstrates tumor activity | tumor activity in xenograft model (HT29 xenograft): demonstrates tumor activity | in vivo anti-tumor growth activity (MV4-11 xenograft): in vivo anti-tumor growth activity | in vivo anti-tumor growth activity (H1299 orthotopic model): in vivo anti-tumor growth activity | GLUT1 expression (U-87MG xenograft tumors): decrease in GLUT1 expression | apoptotic area (U-87MG xenograft tumors): significantly reduced apoptotic area | pericyte coverage of vessels (U-87MG xenograft tumors): increase in pericyte coverage of vessels | activity against ALK (ALK): does not have significant activity | activity against LTK (LTK): does not have significant activity
